Source: ChEMBL document CHEMBL2046277, “Design, synthesis and biological evaluation of β-carboline derivatives as novel inhibitors targeting B-Raf kinase” (Bioorg Med Chem Lett, 2012)
pIC50: −log10 of the molar value.

Each compound was assayed against Serine/threonine-protein kinase B-raf (Homo sapiens, UniProt P15056) (assay: Inhibition of human wild type B-Raf kinase assessed as change in ATP consumption by luciferase-luiferin-coupled chemiluminescent assay).
Procedure, shortened: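 Wild-type B-Raf enzyme pre-incubated with compound 30 min at 30 °C, then ATP plus unactivated MEK1 substrate added and reacted 1 h at 30 °C. ADP-Glo reagent 40 min at 27 °C, then kinase detection reagent 30 min at 27 °C, luminescence read. IC50 fitted from inhibition rates; mean of two experiments.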

Serine/threonine-protein kinase B-raf, sequence (P15056 whole entry): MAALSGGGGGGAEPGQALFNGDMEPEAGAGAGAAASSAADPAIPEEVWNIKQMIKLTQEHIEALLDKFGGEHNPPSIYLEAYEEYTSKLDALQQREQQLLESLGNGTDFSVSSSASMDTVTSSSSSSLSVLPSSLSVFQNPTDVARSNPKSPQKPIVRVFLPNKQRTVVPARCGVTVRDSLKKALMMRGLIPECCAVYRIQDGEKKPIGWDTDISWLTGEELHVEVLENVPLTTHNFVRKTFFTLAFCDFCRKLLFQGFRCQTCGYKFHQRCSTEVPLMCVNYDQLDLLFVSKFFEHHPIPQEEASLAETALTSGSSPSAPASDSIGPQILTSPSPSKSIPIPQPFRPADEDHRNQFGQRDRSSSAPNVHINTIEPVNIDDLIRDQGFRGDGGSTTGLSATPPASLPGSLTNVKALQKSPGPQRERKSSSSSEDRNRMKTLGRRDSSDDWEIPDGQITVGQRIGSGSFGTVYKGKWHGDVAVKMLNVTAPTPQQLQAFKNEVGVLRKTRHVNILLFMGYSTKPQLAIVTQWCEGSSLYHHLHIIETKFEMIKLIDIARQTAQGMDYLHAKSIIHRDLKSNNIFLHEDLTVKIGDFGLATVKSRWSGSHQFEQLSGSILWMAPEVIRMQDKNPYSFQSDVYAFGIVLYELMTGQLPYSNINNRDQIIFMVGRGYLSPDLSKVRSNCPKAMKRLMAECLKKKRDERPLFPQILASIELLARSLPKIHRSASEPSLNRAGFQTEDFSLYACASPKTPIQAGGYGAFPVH

SMILES	pIC50
CC(O)CNS(=O)(=O)c1ccc2[nH]c3c(C(N)=O)nccc3c2c1 (stereo not drawn)	4.66
NC(=O)c1nccc2c1[nH]c1ccc(S(=O)(=O)Nc3ccccn3)cc12	5.42
NS(=O)(=O)c1ccc2[nH]c3cnccc3c2c1	5.60
NC(=O)c1nccc2c1[nH]c1ccc(S(=O)(=O)Nc3ccc(F)cc3)cc12	5.05
Cc1ccc(NS(=O)(=O)c2ccc3[nH]c4c(C(N)=O)nccc4c3c2)cc1	4.69
CC(=O)NS(=O)(=O)c1ccc2[nH]c3cnccc3c2c1	4.23
NC(=O)c1nccc2c1[nH]c1ccc(S(=O)(=O)Nc3ccccc3)cc12	5.56
COC(CNS(=O)(=O)c1ccc2[nH]c3c(C(N)=O)nccc3c2c1)OC	4.04
NC(=O)c1nccc2c1[nH]c1ccc(S(N)(=O)=O)cc12	5.67
NC(=O)c1nccc2c1[nH]c1ccc(S(=O)(=O)NCC(O)CO)cc12 (stereo not drawn)	4.35
NC(=O)c1nccc2c1[nH]c1ccc(S(=O)(=O)NCCO)cc12	4.62
CCCNS(=O)(=O)c1ccc2[nH]c3c(C(N)=O)nccc3c2c1	4.55
COCCCNS(=O)(=O)c1ccc2[nH]c3c(C(N)=O)nccc3c2c1	4.64
NC(=O)c1nccc2c1[nH]c1ccc(S(=O)(=O)Nc3nccs3)cc12	5.13
NC(=O)c1nccc2c1[nH]c1ccc(S(=O)(=O)NCCCO)cc12	4.69
CN(C)CCCNS(=O)(=O)c1ccc2[nH]c3c(C(N)=O)nccc3c2c1	5.79
NC(=O)c1nccc2c1[nH]c1ccc(S(=O)(=O)NC3CC3)cc12	5.04
CCN(CC)CCCNS(=O)(=O)c1ccc2[nH]c3c(C(N)=O)nccc3c2c1	5.55
